ChEMBL document CHEMBL1123735 (J Med Chem, 1987)

Assays:
Cavia porcellus = organism: Cavia porcellus; test: Antimuscarinic activity was assayed for its ability to block the acetyl-choline induced contraction of the guinea pig ileum; assay type: functional
Rattus norvegicus [1] = organism: Rattus norvegicus; test: Inhibition of carbachol-induced release of alpha-amylase from pancreatic acini from rat was determined; assay type: functional; details: read-out: I50
Procedure, shortened: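 Dispersed acini from male Sprague–Dawley rat pancreas (collagenase 0.8 mg/mL, three incubations), in DMEM with 0.2% albumin, 0.01% trypsin inhibitor, 0.09% theophylline under O2; viability >99%. Incubated with graded antagonist plus 10⁻⁵ M carbachol; secreted α-amylase by Phadebas assay; I50 by curve fitting.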

[2] = target: Muscarinic acetylcholine receptor; test: Inhibit the binding of [N-mnethyl-3H]-scopolamine [3H]-NMS) to Muscarinic acetylcholine receptor of human IRM-30 neuroblastoma cells
Rattus norvegicus [3] = organism: Rattus norvegicus; test: Compound was tested for decrease in rate of lever pressing by rat; assay type: functional
Procedure, shortened: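 Male Sprague–Dawley rats (350 g) lever-pressing for food on a 10-response schedule; sessions 30 min or 50 food presentations. Drug given intraperitoneally 30 min before session; saline controls. Mean ± SEM of single or duplicate determinations in four to six rats; I50 in mol/kg for rate decrease.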

Structure (SMILES)	Kb (Cavia porcellus)	Kb (Cavia porcellus; read-out: pA2 (converted))	IC50 (Rattus norvegicus [1])	Ki [2]	I50 (Rattus norvegicus [3])
CCN(CC)CCOC(=O)C(c1ccccc1)c1ccccc1 [ADIPHENINE]	92 nM	79.4 nM	350 nM	–	–
CCN(CC)CCOC(=O)C(C)(c1ccccc1)c1ccccc1 [APROFENE]	3.1 nM	3.16 nM	11 nM	23 nM	–
CN1[C@@H]2CC[C@H]1C[C@@H](OC(=O)C(CO)c1ccccc1)C2 (stereo partly drawn) [ATROPINE]	2 nM	2 nM	51 nM	–	2.3e-05 M/kg
CN1CC2CC(OC(=O)C(C)(c3ccccc3)c3ccccc3)CC1C2 (stereo not drawn) [AZAPROPHEN]	–	–	0.068 nM	0.27 nM	1.9e-05 M/kg
CCN(CC)CCOC(=O)C(O)(c1ccccc1)c1ccccc1 [BENACTYZINE]	–	–	30 nM	–	–
CN1CCN(CC(=O)N2c3ccccc3C(=O)Nc3cccnc32)CC1 [PIRENZEPINE]	50000 nM	50100 nM	2800 nM	–	–
